Experimental data published in ChEMBL document CHEMBL1147605, “Syntheses and biological evaluation of new fluoroquinolone antibacterials containing chiral oxiimino pyrrolidine” (Bioorg Med Chem Lett, 2004).
In brackets after ≈: the same amount, converted by molar mass.

Experiments:
Enterococcus sp. = experiment: In vitro antibacterial activity against the Ofloxacin Resistant Enterococcus knothe 101; type: functional
Outline: (§1)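 MICs by agar dilution following National Committee for Clinical Laboratory Standards recommendations; all strains obtained from Hoechst.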

Enterobacter cloacae = experiment: In vitro antibacterial activity against the Enterobacter cloacae 1321 E; type: functional
Escherichia coli [1] = experiment: In vitro antibacterial activity against the Escherichia coli 078; type: functional
Klebsiella = experiment: In vitro antibacterial activity against the Ofloxacin Resistant Klebsiella species 30-92; type: functional; outline: as §1
Pseudomonas aeruginosa [2] = experiment: In vitro antibacterial activity against the Ofloxacin Resistant Pseudomonas aeruginosa 279II; type: functional; outline: as §1
Pseudomonas aeruginosa [3] = experiment: In vitro antibacterial activity against the Pseudomonas aeruginosa 1592E; type: functional
Pseudomonas aeruginosa [4] = experiment: In vitro antibacterial activity against the Pseudomonas aeruginosa 1771M; type: functional
Salmonella typhimurium = experiment: In vitro antibacterial activity against the Salmonella Typhimurium; type: functional, Salmonella enterica subsp. enterica serovar Typhimurium; settings: Salmonella enterica
[5] = test system: Staphylococcus epidermidis; experiment: In vitro antibacterial activity against the Ofloxacin Resistant Staphylococcus epidermidis 291; type: functional; outline: as §1
[6] = test system: Staphylococcus epidermidis; experiment: In vitro antibacterial activity against the Ofloxacin Resistant Staphylococcus epidermidis 319; type: functional; outline: as §1
Staphylococcus aureus [7] = experiment: In vitro antibacterial activity against the Ofloxacin Resistant Staphylococcus aureus 179; type: functional; outline: as §1
Staphylococcus aureus [8] = experiment: In vitro antibacterial activity against the Ofloxacin Resistant Staphylococcus aureus 293; type: functional; outline: as §1
Staphylococcus aureus [9] = experiment: In vitro antibacterial activity against the Ofloxacin Resistant Staphylococcus aureus 303; type: functional; outline: as §1
Staphylococcus aureus [10] = experiment: In vitro antibacterial activity against the Methicillin-Resistant Staphylococcus aureus (MRSA) 690 E; type: functional; outline: as §1
Staphylococcus aureus [11] = experiment: In vitro antibacterial activity against the Methicillin-Resistant Staphylococcus aureus (MRSA) 692 E; type: functional; outline: as §1
Staphylococcus aureus [12] = experiment: In vitro antibacterial activity against the Methicillin-Resistant Staphylococcus aureus (MRSA) 697 E; type: functional; outline: as §1
Staphylococcus aureus [13] = experiment: In vitro antibacterial activity against the Methicillin-Resistant Staphylococcus aureus (MRSA) 701 E; type: functional; outline: as §1
Staphylococcus aureus [14] = experiment: In vitro antibacterial activity against the Methicillin-Resistant Staphylococcus aureus (MRSA) 705 E; type: functional; outline: as §1
Staphylococcus aureus [15] = experiment: In vitro antibacterial activity against the Methicillin-Resistant Staphylococcus aureus (MRSA) 707 E; type: functional; outline: as §1
Staphylococcus aureus [16] = experiment: In vitro antibacterial activity against the Staphylococcus aureus SG511; type: functional
Streptococcus pyogenes [17] = experiment: In vitro antibacterial activity against the Streptococcus pyogenes 308A; type: functional
Streptococcus pyogenes [18] = experiment: In vitro antibacterial activity against the Streptococcus pyogenes 77A; type: functional
Escherichia coli [19] = experiment: In vitro antibacterial activity against the Escherichia coli DC 2; type: functional
Staphylococcus aureus [20] = experiment: In vitro antibacterial activity against the Staphylococcus aureus 285; type: functional
[21] = Half-life period for the compound was determined in rats at 50 mg/kg dose; type: ADME, organism-based; set-up: dose 50 mg/kg; settings: rat, in vivo
[22] = Plasma concentration for the compound was determined in rats at 50 mg/kg dose; type: ADME, organism-based; set-up: dose 50 mg/kg; settings: rat
Outline: (§2)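 Pharmacokinetics were measured in SD rats given 50mg/kg, reporting Cmax, Tmax, T1/2 and AUC.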

[23] = Time for maximum plasma concentration reached by compound was determined in rats at 50 mg/kg dose; type: ADME, organism-based; set-up: dose 50 mg/kg; settings: rat; outline: as §2
[24] = Maximum plasma concentration reached by compound was determined in rats at 50 mg/kg dose; type: ADME, organism-based; set-up: dose 50 mg/kg; settings: rat; outline: as §2
HepG2 = experiment: Cytotoxicity was determined for the compound in HepG2 cell line; type: functional, cell-based; settings: Homo sapiens
V79-4 = experiment: Cytotoxicity was determined for the compound in V79-4 cell line; type: functional, cell-based; settings: Cricetulus griseus

Structure (SMILES)	MIC (Enterococcus sp.) [µg/mL]	MIC (Enterobacter cloacae) [µg/mL]	MIC (Escherichia coli [1]) [µg/mL]	MIC (Klebsiella) [µg/mL]	MIC (Pseudomonas aeruginosa [2]) [µg/mL]	MIC (Pseudomonas aeruginosa [3]) [µg/mL]	MIC (Pseudomonas aeruginosa [4]) [µg/mL]	MIC (Salmonella typhimurium) [µg/mL]	MIC [5] [µg/mL]	MIC [6] [µg/mL]	MIC (Staphylococcus aureus [7]) [µg/mL]	MIC (Staphylococcus aureus [8]) [µg/mL]	MIC (Staphylococcus aureus [9]) [µg/mL]	MIC (Staphylococcus aureus [10]) [µg/mL]	MIC (Staphylococcus aureus [14]) [µg/mL]	MIC (Staphylococcus aureus [16]) [µg/mL]	MIC (Streptococcus pyogenes [17]) [µg/mL]	MIC (Streptococcus pyogenes [18]) [µg/mL]	MIC (Escherichia coli [19]) [µg/mL]	MIC (Staphylococcus aureus [20]) [µg/mL]	further results
CO/N=C1\CN(c2nc3c(cc2F)c(=O)c(C(=O)O)cn3C2CC2)C[C@@]1(C)CN.Cl	0.391	0.007	0.025	3.12	6.25	0.781	0.391	0.013	3.12	6.25	1.56	1.56	0.781	0.025	0.049	0.049	0.195	0.098	0.098	0.049	MIC (Staphylococcus aureus [11]): 0.025 µg/mL; MIC (Staphylococcus aureus [12]): 0.025 µg/mL; MIC (Staphylococcus aureus [13]): 0.049 µg/mL; MIC (Staphylococcus aureus [15]): 0.013 µg/mL
CO/N=C1\CN(c2nc3c(cc2F)c(=O)c(C(=O)O)cn3C2CC2)CC1CN (stereo not drawn) [GEMIFLOXACIN]	0.098 (≈ 0.252 µM)	0.004 (≈ 0.0103 µM)	0.007 (≈ 0.018 µM)	0.781 (≈ 2.01 µM)	6.25 (≈ 16.1 µM)	0.391 (≈ 1 µM)	0.195 (≈ 0.501 µM)	0.004 (≈ 0.0103 µM)	1.56 (≈ 4.01 µM)	3.12 (≈ 8.03 µM)	0.781 (≈ 2.01 µM)	0.781 (≈ 2.01 µM)	0.781 (≈ 2.01 µM)	0.098 (≈ 0.252 µM)	0.098 (≈ 0.252 µM)	0.013 (≈ 0.0334 µM)	0.195 (≈ 0.501 µM)	0.025 (≈ 0.0642 µM)	0.025 (≈ 0.0642 µM)	0.025 (≈ 0.0642 µM)	half-life [21]: 2.12 h; AUC [22]: 25800 ng·h/mL; Tmax [23]: 1 h; Cmax [24]: 6630 ng/mL; IC50 (HepG2): 13.5 µg/mL (≈ 34.6 µM); MIC (Staphylococcus aureus [11]): 0.049 µg/mL (≈ 0.126 µM); MIC (Staphylococcus aureus [12]): 0.049 µg/mL (≈ 0.126 µM); MIC (Staphylococcus aureus [13]): 0.098 µg/mL (≈ 0.252 µM); MIC (Staphylococcus aureus [15]): 0.025 µg/mL (≈ 0.0642 µM); IC50 (V79-4): 10.1 µg/mL (≈ 25.9 µM)
CC1(CN)CN(c2nc3c(cc2F)c(=O)c(C(=O)O)cn3C2CC2)C/C1=N/OCc1ccccc1.Cl (stereo not drawn)		0.049	0.049			6.25	1.56	0.098								< 0.002	0.195	0.025	0.098	< 0.002	
N[C@@H]1[C@H]2CN(c3nc4c(cc3F)c(=O)c(C(=O)O)cn4-c3ccc(F)cc3F)C[C@@H]12 [TROVAFLOXACIN]																					IC50 (HepG2): 11.2 µg/mL (≈ 26.8 µM); IC50 (V79-4): 3.77 µg/mL (≈ 9.05 µM)
CO/N=C1\CN(c2nc3c(cc2F)c(=O)c(C(=O)O)cn3C2CC2)CC1(C)CN.Cl (stereo not drawn)	0.098	0.004	0.004	1.56	6.25	0.781	0.391	0.007	0.391	0.391	0.195	0.195	0.195	0.004	0.013	0.004	0.098	0.025	0.049	0.007	MIC (Staphylococcus aureus [11]): < 0.002 µg/mL; MIC (Staphylococcus aureus [12]): 0.007 µg/mL; MIC (Staphylococcus aureus [13]): 0.007 µg/mL; MIC (Staphylococcus aureus [15]): < 0.002 µg/mL
CO/N=C1\CN(c2c(F)c(N)c3c(=O)c(C(=O)O)cn(C4CC4)c3c2F)CC1(C)CN.Cl (stereo not drawn)	0.025	< 0.002	< 0.002	0.781	6.25	0.391	0.195	< 0.002	0.025	0.049	0.025	0.025	0.025		0.004	< 0.002	0.013	< 0.002	0.007		
CO/N=C1\CN(c2c(F)cc3c(=O)c(C(=O)O)cn(C4CC4)c3c2F)CC1(C)CN.Cl (stereo not drawn)		0.013	0.025			1.56	0.781	0.025								0.013	0.098	0.025	0.049	0.013	
